Assay results reported in ChEMBL document CHEMBL1687901 (J Med Chem, 2011).
≈ marks a conversion by molar mass, not a printed value.

Columns and labels:
[1] = tested on: Escherichia coli; test: Antibacterial activity against tetracycline-resistant Escherichia coli isolate 155 harboring tet(A) gene by CLSI M07-A8 method; type: functional
Procedure, shortened: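 MICs were determined by CLSI broth microdilution in freshly prepared cation-adjusted Mueller Hinton broth, kept at 4 °C before use. Defibrinated horse blood was added as appropriate. The highest concentration tested was 32 μg/mL. Runs met QC ranges for comparator antibiotics with ATCC quality control strains.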

[2] = tested on: Staphylococcus aureus; test: Antibacterial activity against tetracycline-resistant Staphylococcus aureus isolate 158 harboring tet(K) gene by CLSI M07-A8 method; type: functional
Procedure, shortened: (§1)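 MICs were determined by CLSI broth microdilution in freshly prepared cation-adjusted Mueller Hinton broth, kept at 4 °C before use. Defibrinated horse blood was added as appropriate. Runs met QC ranges for comparator antibiotics with ATCC quality control strains.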

[3] = tested on: Escherichia coli; test: Inhibition of protein synthesis in Escherichia coli S30 extract by coupled transcription/translation assay; type: functional
Procedure, shortened: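 Coupled transcription/translation used an E. coli S30 extract with a firefly luciferase reporter. Compounds were diluted in water and tested as a three-point titration in duplicate. Reactions ran 1 h at 37 °C and were stopped on ice for 5 min, then luciferase substrate was added and luminescence read. Percent inhibition was calculated against uninhibited controls averaged per plate, and IC50 derived.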

[4] = tested on: Staphylococcus aureus; test: Antibacterial activity against tetracycline-resistant Staphylococcus aureus isolate 161 harboring tet(M) gene by CLSI M07-A8 method; type: functional; procedure, shortened: as §1
[5] = tested on: Streptococcus pneumoniae; test: Antibacterial activity against Streptococcus pneumoniae ATCC 49619 by CLSI M07-A8 method; type: functional
[6] = tested on: Streptococcus pneumoniae; test: Antibacterial activity against tetracycline-resistant Streptococcus pneumoniae isolate 160 harboring tet(M) gene by CLSI M07-A8 method; type: functional; procedure, shortened: as §1
[7] = tested on: Escherichia coli; test: Antibacterial activity against Escherichia coli ATCC 25922 by CLSI M07-A8 method; type: functional
[8] = tested on: Klebsiella pneumoniae; test: Antibacterial activity against Klebsiella pneumoniae ATCC 13883 by CLSI M07-A8 method; type: functional
[9] = tested on: Staphylococcus aureus; test: Antibacterial activity against wild type Staphylococcus aureus Smith ATCC 13709 by CLSI M07-A8 method; type: functional
[10] = in vivo; details: Sprague-Dawley, rat, iv, 1 mg/kg
[11] = tested on: Escherichia coli; test: Antibacterial activity against Escherichia coli by CLSI M07-A8 method; type: functional
[12] = tested on: Streptococcus pneumoniae; test: Antibacterial activity against Streptococcus pneumoniae by CLSI M07-A8 method; type: functional
[13] = Clearance in Sprague-Dawley rat at 1 mg/kg, iv and 10 mg/kg, po; type: ADME, organism-based; details: in vivo
[14] = tested on: Staphylococcus aureus; test: Antibacterial activity against Staphylococcus aureus by CLSI M07-A8 method; type: functional
[15] = AUC in Sprague-Dawley rat at 1 mg/kg, iv and 10 mg/kg, po; type: ADME, organism-based; details: plasma
[16] = tested on: Staphylococcus aureus; test: Antibacterial activity against Staphylococcus aureus ATCC 13709 infected in iv dosed mouse septicemia model assessed as mouse protection after 48 hrs; type: functional; details: ATCC 13709, iv, read-out: PD50
Procedure, shortened: (§2)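 Mice were challenged intraperitoneally with bacteria mixed with 5% mucin. For S. aureus ATCC 13709 (Smith) the inoculum was 2.1 × 10^6 cfu/mouse, and for E. coli ATCC 25922 it was 2.0 × 10^7 cfu/mouse. PD50 in mg/kg was calculated from survival at 48 h.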

[17] = tested on: Rattus norvegicus; test: Oral bioavailability in Sprague-Dawley rat at 1 mg/kg, iv and 10 mg/kg, po; type: ADME, organism-based; details: in vivo
[18] = Half life in Sprague-Dawley rat at 1 mg/kg, iv and 10 mg/kg, po; type: ADME, organism-based; details: in vivo
[19] = tested on: Haemophilus influenzae; test: Antibacterial activity against Haemophilus influenzae by CLSI M07-A8 method; type: functional
[20] = tested on: Escherichia coli; test: Antibacterial activity against Escherichia coli ATCC 25922 infected in iv dosed mouse septicemia model assessed as mouse protection after 48 hrs; type: functional; details: ATCC 25922, iv, read-out: PD50; procedure, shortened: as §2
[21] = tested on: Staphylococcus aureus; test: Antibacterial activity against Staphylococcus aureus ATCC 13709 infected in mouse septicemia model assessed as mouse survival at 0.05 to 10 mg/kg, iv after 48 hrs; details: dose mg/kg 0.05-10

Row | SMILES | MIC [1] | MIC [2] | IC50 [3] | MIC [4] | MIC [5] | MIC [6] | MIC [7] | MIC [8] | MIC [9] | MIC90 [11] | MIC50 [14] | MIC90 [14] | ED50 [16] | ED50 [20] | other results
1 | CN(C)[C@@H]1C(O)=C(C(N)=O)C(=O)[C@@]2(O)C(O)=C3C(=O)c4c(O)c(N)nc(Cl)c4C[C@H]3C[C@@H]12 | > 32 µg/mL | 8 µg/mL (≈ 17.2 µM) | 1.1 µg/mL (≈ 2.37 µM) | 4 µg/mL (≈ 8.6 µM) | 0.016 µg/mL (≈ 0.0344 µM) | 4 µg/mL (≈ 8.6 µM) | 0.25 µg/mL (≈ 0.538 µM) | 0.5 µg/mL (≈ 1.08 µM) | 0.016 µg/mL (≈ 0.0344 µM) | – | – | – | – | – | –
2 | CN(C)CCCNc1nc(Cl)c2c(c1O)C(=O)C1=C(O)[C@]3(O)C(=O)C(C(N)=O)=C(O)[C@@H](N(C)C)[C@@H]3C[C@@H]1C2.Cl | > 32 µg/mL | 2 µg/mL | 0.58 µg/mL | 8 µg/mL | 1 µg/mL | 4 µg/mL | 8 µg/mL | 16 µg/mL | 2 µg/mL | – | – | – | – | – | –
3 | CN(C)CC(C)(C)CNc1nc(Cl)c2c(c1O)C(=O)C1=C(O)[C@]3(O)C(=O)C(C(N)=O)=C(O)[C@@H](N(C)C)[C@@H]3C[C@@H]1C2.Cl | 8 µg/mL | 0.125 µg/mL | 0.7 µg/mL | 2 µg/mL | 0.016 µg/mL | 0.125 µg/mL | 0.5 µg/mL | 2 µg/mL | 0.5 µg/mL | 4 µg/mL | 0.125 µg/mL | 2 µg/mL | 0.36 mg/kg | 17 mg/kg | Vd [10]: 1.26 L/kg; MIC50 [11]: 1 µg/mL; MIC [12]: ≤ 0.016 µg/mL; MIC50 [12]: ≤ 0.016 µg/mL; MIC90 [12]: 0.063 µg/mL; clearance [13]: 3.37 mL/min/kg; AUC [15]: 4870 ng·h/mL; F [17]: 0.8%; half-life [18]: 4.3 h; MIC50 [19]: 1 µg/mL; MIC90 [19]: 1 µg/mL
4 | CN(C)c1nc(NC(=O)CNC(C)(C)C)c(O)c2c1C[C@H]1C[C@H]3[C@H](N(C)C)C(O)=C(C(N)=O)C(=O)[C@@]3(O)C(O)=C1C2=O.Cl | > 32 µg/mL | 8 µg/mL | 0.71 µg/mL | 32 µg/mL | 4 µg/mL | 4 µg/mL | 32 µg/mL | > 32 µg/mL | 16 µg/mL | – | – | – | – | – | –
5 | CN(C)[C@@H]1C(O)=C(C(N)=O)C(=O)[C@@]2(O)C(O)=C3C(=O)c4c(O)c(N)nc(F)c4C[C@H]3C[C@@H]12.Cl.Cl | > 32 µg/mL | 8 µg/mL | 0.93 µg/mL | 2 µg/mL | 0.063 µg/mL | 2 µg/mL | 0.25 µg/mL | 1 µg/mL | 0.063 µg/mL | – | – | – | – | – | –
6 | CN(C)[C@@H]1C(O)=C(C(N)=O)C(=O)[C@@]2(O)C(O)=C3C(=O)c4c(O)c(NC(=O)CNC(C)(C)C)nc(F)c4C[C@H]3C[C@@H]12.Cl.Cl | > 32 µg/mL | 16 µg/mL | 0.36 µg/mL | 16 µg/mL | 2 µg/mL | 8 µg/mL | 8 µg/mL | 16 µg/mL | 4 µg/mL | – | – | – | – | – | –
7 | CCCNc1nc(F)c2c(c1O)C(=O)C1=C(O)[C@]3(O)C(=O)C(C(N)=O)=C(O)[C@@H](N(C)C)[C@@H]3C[C@@H]1C2.Cl.Cl | 16 µg/mL | 0.25 µg/mL | 2.8 µg/mL | 2 µg/mL | 4 µg/mL | 4 µg/mL | 2 µg/mL | 8 µg/mL | 0.25 µg/mL | – | – | – | – | – | –
8 | CN(C)c1ncc(O)c2c1C[C@H]1C[C@H]3[C@H](N(C)C)C(O)=C(C(N)=O)C(=O)[C@@]3(O)C(O)=C1C2=O.Cl.Cl | > 32 µg/mL | 2 µg/mL | 0.76 µg/mL | 16 µg/mL | 0.063 µg/mL | 8 µg/mL | 0.125 µg/mL | 0.25 µg/mL | 0.031 µg/mL | > 32 µg/mL | ≤ 0.016 µg/mL | 16 µg/mL | < 0.3 mg/kg | 4.3 mg/kg | Vd [10]: 4.18 L/kg; MIC50 [11]: 0.25 µg/mL; MIC50 [12]: 2 µg/mL; MIC90 [12]: 4 µg/mL; clearance [13]: 15.3 mL/min/kg; MIC [14]: ≤ 0.016 µg/mL; Survival [21]: 100%; AUC [15]: 1090 ng·h/mL; F [17]: 12.7%; half-life [18]: 3.1 h; MIC50 [19]: 0.5 µg/mL; MIC90 [19]: 2 µg/mL
9 | CN(C)[C@@H]1C(O)=C(C(N)=O)C(=O)[C@@]2(O)C(O)=C3C(=O)c4c(O)c(NC(=O)CNC(C)(C)C)nc(Cl)c4C[C@H]3C[C@@H]12.Cl.Cl.Cl | > 32 µg/mL | 32 µg/mL | 0.78 µg/mL | 32 µg/mL | 1 µg/mL | 16 µg/mL | 4 µg/mL | 8 µg/mL | 2 µg/mL | – | – | – | – | – | –
10 | CN(C)[C@@H]1C(O)=C(C(N)=O)C(=O)[C@@]2(O)C(O)=C3C(=O)c4c(O)cccc4[C@@](C)(O)[C@H]3C[C@@H]12 [TETRACYCLINE] | > 32 µg/mL | – | – | – | 0.25 µg/mL (≈ 0.563 µM) | – | – | – | – | > 64 µg/mL | 0.125 µg/mL (≈ 0.281 µM) | > 64 µg/mL | 0.35 mg/kg | 17 mg/kg | MIC [12]: 0.125 µg/mL (≈ 0.281 µM); MIC [19]: 0.25 µg/mL (≈ 0.563 µM)
11 | CN(C)c1cc(NC(=O)CNC(C)(C)C)c(O)c2c1C[C@H]1C[C@H]3[C@H](N(C)C)C(O)=C(C(N)=O)C(=O)[C@@]3(O)C(O)=C1C2=O [TIGECYCLINE] | 0.5 µg/mL (≈ 0.854 µM) | 0.063 µg/mL (≈ 0.108 µM) | 0.47 µg/mL (≈ 0.803 µM) | 0.125 µg/mL (≈ 0.213 µM) | 0.016 µg/mL (≈ 0.0273 µM) | 0.016 µg/mL (≈ 0.0273 µM) | 0.125 µg/mL (≈ 0.213 µM) | 0.125 µg/mL (≈ 0.213 µM) | 0.063 µg/mL (≈ 0.108 µM) | 0.5 µg/mL (≈ 0.854 µM) | 0.063 µg/mL (≈ 0.108 µM) | 1 µg/mL (≈ 1.71 µM) | 0.35 mg/kg | 2.1 mg/kg | Vd [10]: 6.12 L/kg; MIC50 [11]: 0.25 µg/mL (≈ 0.427 µM); MIC [12]: ≤ 0.016 µg/mL; MIC50 [12]: ≤ 0.016 µg/mL; MIC90 [12]: ≤ 0.016 µg/mL; clearance [13]: 15.5 mL/min/kg; AUC [15]: 1050 ng·h/mL; F [17]: 1.1%; half-life [18]: 4.6 h; MIC50 [19]: 0.5 µg/mL (≈ 0.854 µM); MIC90 [19]: 0.5 µg/mL (≈ 0.854 µM)
